Series [1] can be described thus: Inhibition of CpxA in Escherichia coli harboring lacZ reporter gene assessed as activation of CpxR incubated for 5 hrs by beta-galactosidase assay. An outline of the steps: (§1)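 Read-out is a CpxR-responsive lacZ reporter in a modified E. coli strain, measured as beta-galactosidase activity. Where potency is given it is an EC50. Values are mean ± SEM of at least three separate experiments, each run in triplicate. Compounds showing cytotoxicity or general stress-response activation were not scored.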
For orientation: In a reporter assay the amount or activity of a reporter protein is the signal.

Series [2] has as its system Escherichia coli. Kind of series: Inhibition of CpxA in Escherichia coli harboring lacZ reporter gene assessed as activation of CpxR up to 80 uM incubated for 5 hrs by beta-galactosidase assay. The method, boiled down: as §1
Series [3] has as its system Escherichia coli. Kind of series: Inhibition of CpxA phosphatase activity in Escherichia coli assessed as increase in the ratio of CpxR-P to CpxR at 10 uM incubated for 5 hrs by densitometric method. An outline of the steps: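 Wild-type and ΔcpxA E. coli were grown in medium with 0.4% glucose, with 0 or 10 μM compound. CpxR phosphorylation was resolved by Phos-Tag gel and Western blot. His6CpxR incubated with 0 or 20 mM acetyl phosphate served as a marker. The CpxR-P:CpxR ratio was quantified by densitometry, as average and standard deviation of 5 independent experiments.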

Series [4] in a line: Drug uptake in Escherichia coli BW25113 at 16 to 128 ug/ml incubated for 1 to 40 mins by UHPLC-Q/TOF analysis. The series is classed as ADME. The method, boiled down:
(§2)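 Isogenic E. coli strains: wild-type efflux or TolC-deficient (efflux-deficient), each with or without an arabinose-induced large outer-membrane pore (hyperporinated). Cells were incubated with increasing compound concentrations. Intracellular accumulation was measured by mass spectrometry after 1 and 40 min.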

The nature of series [5]: Drug uptake in Escherichia coli BW25113 attTn7::mini-Tn7T-Kmrr-araC-ParaBAD-fhuAdeltaCdelta4L at 16 to 128 ug/ml incubated for 1 to 40 mins by UHPLC-Q/TOF analysis. In kind it is ADME. An outline of the steps: as §2
Series [6] can be described thus: Drug uptake in Escherichia coli BW25113 deltatolCygiBCattTn7::mini-Tn7T-Kmr-araC-ParaBAD-fhuAdeltaCdelta4L at 16 to 128 ug/ml incubated for 1 to 40 mins by UHPLC-Q/TOF analysis. In kind it is ADME. An outline of the steps:
as §2

Series [7] can be described thus: Drug uptake in Escherichia coli BW25113 harboring tolC deletion mutant at 16 to 128 ug/ml incubated for 1 to 40 mins by UHPLC-Q/TOF analysis. The series is classed as ADME. An outline of the steps: as §2

One may read the EC50 as the concentration at which the effect is half-maximal.

Active and inactive are the calls of the source. The calls are words filed in the database; no cut-off is given here.

As to `OC1CCCc2c1[nH]c1ccccc21` (stereo not given), the 50% effective concentration (EC50) in series [1] (read-out: EC50) is more than 100 µM.
Still for that read-out and setting: as for `NCc1cc2cc(F)ccc2[nH]1`, the figure is 79.5 µM; as for `O=[N+]([O-])c1ccc2[nH]c3c(c2c1)CCCC3`, more than 160 µM.
For the compound `C[C@@H](N)C(=O)Nc1ccc(F)c(F)c1`, the inhibition result in the series on Escherichia coli [2] was “inactive”.
Consider `NC1CCCc2c1[nH]c1ccc([N+](=O)[O-])cc21` (racemic), for which the concentration for a half-maximal effect (EC50) in series [1] (read-out: EC50) is 24.8 µM. Also, the inhibition entry in the series on Escherichia coli [3] was “Active”.
With `NC1CCCc2c1[nH]c1ccc(Cl)cc21` (racemic), the EC50 in series [1] (read-out: EC50) amounted to 10.9 µM.
As for `NC1CCCc2c1[nH]c1ccc(Br)cc21` (racemic), the EC50 result in series [1] is on record as “Nd(Toxic)”.
For the compound `CCC(C)[C@@H](N)C(=O)Nc1ccc(F)cc1` (stereo not given in full), in the series on Escherichia coli [2], the inhibition result was “inactive”.
Take `CC(N)c1cc2cc(Br)ccc2[nH]1` (stereo not given): the concentration giving a half-maximal response (EC50) in series [1] (read-out: EC50) came out at 44.2 µM.
Consider `CC(C)[C@@H](N)C(=O)Nc1ccc(F)cc1`, for which the inhibition result with Escherichia coli [2] is “inactive”.
Consider `COC(=O)c1ccc2[nH]c3c(c2c1)CCCC3N` (racemic), for which the EC50 in series [1] (read-out: EC50) was more than 100 µM.
For `C[C@@H](N)C(=O)Nc1ccc(F)cc1`, in the series on Escherichia coli [2], the inhibition entry was “inactive”.
Regarding `NC1CCCc2c1[nH]c1ccc(F)cc21` (racemic), the Drug uptake entry in series [4], in series [5], in series [6] and in series [7] was “Active” throughout. The 50% effective concentration (EC50) in series [1] (read-out: EC50) turned out to be 7.7 µM.
With `NC1CCCc2c1[nH]c1c(C(F)(F)F)cccc21` (racemic), the EC50 in series [1] (read-out: EC50) was more than 100 µM.
The same measure, in the same setting: as for `N[C@@H]1CCCc2c1[nH]c1cc(F)c(F)cc21`, the figure is 1.1 µM.
Consider `Fc1ccc2[nH]c3c(c2c1)CCCC3`, for which the Drug uptake result in series [4] was “Active”; in series [7], “Not Active”.
For the compound `N[C@H](Cc1ccccc1)C(=O)Nc1ccc(F)cc1`, in the series with Escherichia coli [2], the inhibition entry was “inactive”.
For `NC1CCCc2c1[nH]c1c(F)cccc21` (racemic), the EC50 in series [1] (read-out: EC50) is 56.8 µM.
Still for that read-out and setting: as for `NC1CCCc2c1[nH]c1cc(F)ccc21` (racemic), the figure is 11.9 µM.
For `NC1CCCc2c1[nH]c1cc(C(F)(F)F)ccc21` (racemic), the EC50 entry in series [1] was “Nd(Toxic)”.
`N[C@@H]1CCCc2c1[nH]c1ccc(F)cc21`: the EC50 in series [1] (read-out: EC50) was determined as 3.5 µM. The inhibition entry with Escherichia coli [3] is “Active”.
For the compound `NC1CCCc2c1[nH]c1ccc(C(=O)O)cc21` (racemic), in series [1] (read-out: EC50), the EC50 was more than 100 µM.
`COc1ccc2[nH]c3c(c2c1)CCCC3N` (racemic): the EC50 in series [1] (read-out: EC50) is more than 100 µM.
Still for that read-out and setting: with `NC1CCCc2c1[nH]c1cccc(F)c21` (racemic) the figure was 65.9 µM; with `N[C@H]1CCCc2c1[nH]c1ccc(F)cc21`, more than 100 µM.
In the case of `NC1CCCc2c1[nH]c1ccc(C(F)(F)F)cc21` (racemic), the EC50 in series [1] (read-out: EC50) came to 23.1 µM.
Take `CC(C)[C@@H](N)C(=O)Nc1ccc(F)c(F)c1`: in the series with Escherichia coli [2], the inhibition entry was “inactive”.
Regarding `NC1CCCc2c1[nH]c1ccc(S(N)(=O)=O)cc21` (racemic), the EC50 in series [1] (read-out: EC50) is more than 100 µM.
Still for that read-out and setting: as for `Cc1ccc2[nH]c3c(c2c1)CCCC3N` (racemic), the figure is 34.1 µM.
Consider `NC1CCCc2c1[nH]c1cccc(C(F)(F)F)c21` (racemic), for which the EC50 in series [1] (read-out: EC50) was more than 100 µM.
For `N#Cc1ccc2[nH]c3c(c2c1)CCCC3N` (racemic), the EC50 in series [1] (read-out: EC50) is more than 100 µM.
The same measure, in the same setting: with `NC1CCCc2c1[nH]c1cc(F)c(F)cc21` (racemic) the figure was 2.7 µM; with `NC1CCCc2c1[nH]c1ccccc21` (racemic), 30.2 µM.
